In ChEMBL document CHEMBL4732057, “Design, synthesis and biological evaluation of second-generation benzoylpiperidine derivatives as reversible monoacylglycerol lipase (MAGL) inhibitors” (Eur J Med Chem, 2021):

Tests used:
Monoglyceride lipase = biological target: T1, Monoglyceride lipase (Homo sapiens, UniProt Q99685); test: Inhibition of human recombinant MAGL using 4-nitrophenylacetate as substrate incubated for 30 mins by microplate reader assay
T1 sequence (Q99685 whole entry): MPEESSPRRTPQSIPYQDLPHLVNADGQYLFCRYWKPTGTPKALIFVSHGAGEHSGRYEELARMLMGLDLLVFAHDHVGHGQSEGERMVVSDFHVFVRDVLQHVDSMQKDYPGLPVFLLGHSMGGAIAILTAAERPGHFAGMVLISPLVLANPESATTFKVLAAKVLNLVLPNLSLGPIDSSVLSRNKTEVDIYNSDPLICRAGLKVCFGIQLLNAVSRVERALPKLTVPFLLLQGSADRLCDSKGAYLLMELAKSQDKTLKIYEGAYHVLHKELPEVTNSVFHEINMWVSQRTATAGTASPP
Method in brief: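 Human recombinant MAGL, 11 ng/well, in 10 mM Tris pH 7.2 with 1 mM EDTA and 0.1 mg/mL BSA, at room temperature. 4-NPA 133.3 µM stock added; enzyme added last. Absorbance at 405 nm after 30 min, minus a no-enzyme blank for each concentration. Sigmoidal fit; duplicates of three independent experiments.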

[1] = Antiproliferative activity against human PDAC-3 cells assessed as inhibition of cell growth incubated for 72 hrs by SRB assay; type: functional, cell-based; conditions: PDAC-3, 72 h
Method in brief: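 Primary patient-derived PDAC-3 cells, cultured under 20 passages in RPMI-1640 with 10% NBCS. Compounds dissolved in DMSO and tested at 8 concentrations, 156.25 to 20 000 nM. Growth read by sulforhodamine-B assay.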

SK-OV-3 = test: Antiproliferative activity against human SKOV3 cells as reduction in cell growth measured after 96 hrs by Celltiter-glo luminescent assay; type: functional, cell-based; conditions: SK-OV-3, 96 h
Method in brief: (§1)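 Cell lines kept at 37 °C, 5% CO2; 5 × 10^2 cells per well, compound added the day after seeding at 200 to 0.02 µM. Viability read after 96 h by CellTiter-Glo luminescence. IC50 from logistic dose-response curves, in triplicate; error bars are SD.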

MDA-MB-231 = test: Antiproliferative activity against human MDA-MB-231 cells as reduction in cell growth measured after 96 hrs by Celltiter-glo luminescent assay; type: functional, cell-based; conditions: MDA-MB-231, 96 h; method in brief: as §1
OVCAR-3 = test: Antiproliferative activity against human OVCAR3 cells as reduction in cell growth measured after 96 hrs by Celltiter-glo luminescent assay; type: functional, cell-based; conditions: OVCAR-3, 96 h; method in brief: as §1
Caov-3 cell line = test: Antiproliferative activity against human CAOV3 cells as reduction in cell growth measured after 96 hrs by Celltiter-glo luminescent assay; type: functional, cell-based; conditions: Caov-3, 96 h; method in brief: as §1
HCT-116 = test: Antiproliferative activity against human HCT116 cells as reduction in cell growth measured after 96 hrs by Celltiter-glo luminescent assay; type: functional, cell-based; conditions: HCT-116, 96 h; method in brief: as §1
[2] = Cytotoxicity against cancer-derived human organoids in HGSOC patient assessed as reduction in cell viability up to 100 uM measured after 96 hrs by Celltiter-glo luminescent assay; type: functional, Neoplasm; conditions: dose microM <=100
Method in brief: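 Organoids from three HGSOC patients. Tissue digested with 2 mg/mL collagenase for 30 min, embedded in BME matrix and cultured. Treated at 100 µM, with carboplatin as positive control. Viability read by CellTiter-Glo luminescence.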

| Structure (SMILES) | IC50 (Monoglyceride lipase) [nM] | further results |
| --- | --- | --- |
| O=C(c1ccc(C2CC2)cc1)C1CCN(C(=O)c2cccc(O)c2)CC1 | 368 |  |
| CC(C)c1ccc(C(=O)C2CCN(C(=O)c3cc(O)ccn3)CC2)cc1 | > 10000 |  |
| O=C(c1ccc(-c2cn(CCCc3ccccc3)nn2)cc1)C1CCN(C(=O)c2cccc(O)c2)CC1 | 3300 |  |
| CC(C)c1ccc(C(=O)C2CCN(C(=O)c3cncc(O)c3)CC2)cc1 | 2000 |  |
| O=C(c1ccc(-c2cn(-c3ccccc3)nn2)cc1)C1CCN(C(=O)c2cccc(O)c2)CC1 | 1000 |  |
| CC(C)c1ccc(C(=O)C2CCN(C(=O)c3cccc(O)n3)CC2)cc1 | > 10000 |  |
| O=C(c1ccc(-c2cn(Cc3ccccc3)nn2)cc1)C1CCN(C(=O)c2cccc(O)c2)CC1 | 4400 |  |
| CC(C)c1ccc(C(=O)C2CCN(C(=O)c3cc(O)ccc3C(F)(F)F)CC2)cc1 | 8200 |  |
| Cc1ccc(O)cc1C(=O)N1CCC(C(=O)c2ccc(C(C)C)cc2)CC1 | 2300 |  |
| CC(C)c1ccc(C(=O)C2CCN(C(=O)c3cc(O)c(F)cc3F)CC2)cc1 | 31 |  |
| CC(C)c1ccc(C(=O)C2CCN(C(=O)c3cc(O)ccc3F)CC2)cc1 | 81 |  |
| O=C(c1ccc(C2CCCCC2)cc1)C1CCN(C(=O)c2cccc(O)c2)CC1 | 129 |  |
| O=C(c1ccc(Nc2ccccc2)cc1)C1CCN(C(=O)c2cccc(O)c2)CC1 | 758 |  |
| O=C(c1ccc(Oc2ccccc2)cc1)C1CCN(C(=O)c2cccc(O)c2)CC1 | 278 |  |
| O=C(c1ccc(Cc2ccccc2)cc1)C1CCN(C(=O)c2cccc(O)c2)CC1 | 78 |  |
| CC(C)c1ccc(C(=O)C2CCN(C(=O)c3ccnc(O)c3)CC2)cc1 | > 10000 |  |
| CC(C)c1ccc(C(=O)C2CCN(C(=O)c3cc(O)ccc3[N+](=O)[O-])CC2)cc1 | 4500 |  |
| CC(C)c1ccc(C(=O)C2CCN(C(=O)c3cc(O)ccc3N)CC2)cc1 | > 10000 |  |
| O=C(c1ccc(S(=O)(=O)c2ccccc2)cc1)C1CCN(C(=O)c2cccc(O)c2)CC1 | 3400 |  |
| O=C(c1ccc(Sc2ccccc2)cc1)C1CCN(C(=O)c2cccc(O)c2)CC1 | 74 |  |
| Nc1ccn([C@@H]2O[C@H](CO)[C@@H](O)C2(F)F)c(=O)n1 [GEMCITABINE] |  | IC50 [1]: 5.54 nM |
| O=C(c1ccc([S+]([O-])c2ccccc2)cc1)C1CCN(C(=O)c2cccc(O)c2)CC1 (stereo not given) | 4300 |  |
| COc1nn(-c2ccc(NC(=O)OCc3ccccc3)c(C)c2)c(=O)o1 | 130 | IC50 (SK-OV-3): 33000 nM; IC50 (MDA-MB-231): 83000 nM; IC50 (OVCAR-3): 53000 nM; IC50 (Caov-3 cell line): 95000 nM; IC50 (HCT-116): 38000 nM; inhibition (INH) [2]: 50% |
| CC(C)c1ccc(C(=O)C2CCN(C(=O)c3cccc(O)c3)CC2)cc1 | 142 |  |
